Consider 18 compounds from ChEMBL document CHEMBL3804821, “Design and synthesis of some novel 4-Chloro-N-(4-(1-(2-(2-cyanoacetyl)hydrazono)ethyl)phenyl) benzenesulfonamide derivatives as anticancer and radiosensitizing agents” (Eur J Med Chem, 2016).

The test system of assay [1] is HepG2. Nature of the assay: Cytotoxicity against human HepG2 cells assessed as surviving fraction at 12.5 uM after 48 hrs by SRB assay relative to control. Format: functional. In short, it runs like this: (§1)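 Cells seeded at 10^4/well and allowed to attach for 24 h. Compounds dissolved in DMSO, diluted with saline, and added at 12.5, 25, 50 and 100 µM in triplicate wells. Exposure 48 h, 37 °C, 5% CO2. Cells then TCA-fixed and stained 30 min with 0.4% SRB in 1% acetic acid, washed four times with 1% acetic acid, and dye recovered in Tris-EDTA. Absorbance read and surviving fraction plotted against concentration to obtain IC50.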
(The SRB assay estimates cell density from bound dye.)

Assay [2] relates to HepG2. Nature of the assay: Cytotoxicity against human HepG2 cells assessed as surviving fraction at 100 uM after 48 hrs by SRB assay relative to control. Format: functional. The method, boiled down:
as §1

In assay [3] the test system is HepG2. The assay is described as follows: Cytotoxicity against human HepG2 cells assessed as surviving fraction at 25 uM after 48 hrs by SRB assay relative to control. Format: functional. The method, boiled down:
as §1

In assay [4] the test system is HepG2. The assay is described as follows: Cytotoxicity against human HepG2 cells assessed as surviving fraction at 50 uM after 48 hrs by SRB assay relative to control. Format: functional. The method, boiled down:
as §1

The subject of assay [5] is HepG2. Nature of the assay: Cytotoxicity against human HepG2 cells assessed as cell viability after 48 hrs by SRB assay. Format: functional, cell-based. As to conditions: HepG2, 48 h. The method, boiled down: as §1
For assay [6], the system named is HepG2. The assay is described as follows: Cytotoxicity against human HepG2 cells assessed as surviving fraction at 12.5 uM treated for 2 hrs followed by gamma irradiation of 8 Gy with dosage rate of 0.758 rad/sec for 17.73 mins measured after 48 hrs by SRB assay relative to control. Format: functional. In short, it runs like this:
(§2)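 Cells seeded at 10^4/well for 24 h, then given compound at 12.5, 25, 50 or 100 µM. After 2 h, a single 8 Gy γ-ray dose was delivered (0.758 rad/sec, 17.73 min). Cells fixed 48 h after irradiation and stained with 0.4% SRB in 1% acetic acid, read at 570 nm. Surviving fraction reported as mean ± standard error and analysed by 1-way ANOVA; IC50 taken from the survival curve.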

Assay [7] deals with HepG2. The assay is described as follows: Cytotoxicity against human HepG2 cells assessed as surviving fraction at 25 uM treated for 2 hrs followed by gamma irradiation of 8 Gy with dosage rate of 0.758 rad/sec for 17.73 mins measured after 48 hrs by SRB assay relative to control. Format: functional. In short, it runs like this: as §2
Assay [8] deals with HepG2. Nature of the assay: Cytotoxicity against human HepG2 cells assessed as surviving fraction at 100 uM treated for 2 hrs followed by gamma irradiation of 8 Gy with dosage rate of 0.758 rad/sec for 17.73 mins measured after 48 hrs by SRB assay relative to control. Format: functional. In short, it runs like this:
as §2

In assay [9] the test system is HepG2. Nature of the assay: Cytotoxicity against human HepG2 cells assessed as cell viability treated for 2 hrs followed by gamma irradiation of 8 Gy with dosage rate of 0.758 rad/sec for 17.73 mins measured after 48 hrs by SRB assay. Format: functional, cell-based. As to conditions: HepG2, light or radiation study. In short, it runs like this: as §2
In assay [10] the test system is HepG2. The assay is described as follows: Cytotoxicity against human HepG2 cells assessed as surviving fraction at 50 uM treated for 2 hrs followed by gamma irradiation of 8 Gy with dosage rate of 0.758 rad/sec for 17.73 mins measured after 48 hrs by SRB assay relative to control. Format: functional. The method, boiled down:
as §2

The subject of assay [11] is HepG2. The assay is described as follows: Potency index, ratio of doxorubicin IC50 to compound IC50 for human HepG2 cells. Format: functional.

pIC50: −log10 of the molar value.

By pIC50 is commonly meant the negative decadic logarithm of the IC50, by convention in mol/L.

In the case of `CCOC(=O)c1c(-c2ccc(N(C)C)cc2)c(C#N)c(=O)n(/N=C(\C)c2ccc(NS(=O)(=O)c3ccc(Cl)cc3)cc2)c1N`, the Ratio came out at 0.653 in [1], 0.196 in [2], 0.432 in [3] and 0.396 in [4]. Besides, the pIC50 in assay [5] is 4.68.
With `CCOC(=O)c1c(-c2ccco2)c(C#N)c(=O)n(/N=C(\C)c2ccc(NS(=O)(=O)c3ccc(Cl)cc3)cc2)c1N`, the Ratio in [1] is on record as 0.413; in assay [6], 0.32; in assay [7], 0.22; in assay [2], 0.342; in assay [8], 0.1; in [3] it was 0.367. Besides, the Ratio came to 0.37 in [4] and 0.1 in [10]. The negative-log IC50 (pIC50) in assay [9] is 5.06; in [5], 4.99.
On to `CCOC(=O)c1c(-c2ccc(Cl)cc2)c(C#N)c(=O)n(/N=C(\C)c2ccc(NS(=O)(=O)c3ccc(Cl)cc3)cc2)c1N`, for which the Ratio in assay [1] was determined as 0.555; in assay [2] it was 0.314; in [3] it was 0.463; in [4], 0.394. Further, in assay [5], the negative logarithm of the IC50 (pIC50) was 4.69.
For `CCOC(=O)c1c(-c2ccccc2)c(C#N)c(=O)n(/N=C(\C)c2ccc(NS(=O)(=O)c3ccc(Cl)cc3)cc2)c1N` the same measures were 0.617, 0.179, 0.287, 0.212 and 4.77.
Turning to `CCOC(=O)c1c(-c2ccc3c(c2)OCO3)c(C#N)c(=O)n(/N=C(\C)c2ccc(NS(=O)(=O)c3ccc(Cl)cc3)cc2)c1N`, the Ratio in assay [1] is listed as 0.691; in assay [2], 0.134; in [3] it was 0.606; in [4], 0.373. Besides, the negative logarithm of the IC50 (pIC50) in assay [5] is 4.43.
Turning to `C/C(=N\NC(=O)C(C#N)C(=S)S)c1ccc(NS(=O)(=O)c2ccc(Cl)cc2)cc1` (stereo not given), the Ratio in assay [1] is given as 0.542; in assay [2] it was 0.248; in assay [3] it was 0.448; in assay [4] it was 0.387. The pIC50 in assay [5] is 4.76.
Turning to `CCOC(=O)c1c(-c2cccc([N+](=O)[O-])c2)c(C#N)c(=O)n(/N=C(\C)c2ccc(NS(=O)(=O)c3ccc(Cl)cc3)cc2)c1N`, the Ratio in assay [1] worked out at 0.661; in assay [2], 0.298; in [3] it was 0.524; in assay [4], 0.381. Besides, in assay [5], the negative-log IC50 (pIC50) was 4.53.
For `CCOC(=O)c1c(-c2ccc(OC)cc2)c(C#N)c(=O)n(/N=C(\C)c2ccc(NS(=O)(=O)c3ccc(Cl)cc3)cc2)c1N`, the Ratio was determined as 0.651 in assay [1], 0.147 in [2], 0.637 in assay [3] and 0.613 in assay [4]. The pIC50 in assay [5] was 4.21.
As for `CCOC(=O)c1c(/C=C/c2ccccc2)c(C#N)c(=O)n(/N=C(\C)c2ccc(NS(=O)(=O)c3ccc(Cl)cc3)cc2)c1N`, the Ratio in [1] stood at 0.414; in assay [2], 0.114; in assay [3], 0.336; in [4], 0.275. Moreover, the pIC50 in [5] was 4.97.
For `CSC(SC)=C(C#N)C(=O)N/N=C(\C)c1ccc(NS(=O)(=O)c2ccc(Cl)cc2)cc1` the same measures were 0.579, 0.266, 0.44, 0.329 and 4.71.
Consider `CCOC(=O)c1c(-c2ccccc2OC)c(C#N)c(=O)n(/N=C(\C)c2ccc(NS(=O)(=O)c3ccc(Cl)cc3)cc2)c1N`, for which the Ratio in assay [1] stood at 0.489; in assay [2] it was 0.087; in assay [3], 0.129; in assay [4], 0.105. Besides, the pIC50 in assay [5] is 4.94.
Taken in the same sequence, the figures for `CCOC(=O)c1c(-c2ccccc2Cl)c(C#N)c(=O)n(/N=C(\C)c2ccc(NS(=O)(=O)c3ccc(Cl)cc3)cc2)c1N` were 0.488, 0.192, 0.545, 0.342 and 4.94.
With `C/C(=N\NC(=O)CC#N)c1ccc(NS(=O)(=O)c2ccc(Cl)cc2)cc1`, the Ratio worked out at 0.18 in assay [1]; 0.26 in assay [6]; 0.25 in assay [7]; 0.064 in assay [2]; 0.11 in [8]; 0.159 in assay [3]. Also, the Ratio was 0.078 in assay [4] and 0.12 in assay [10]. Besides, the pIC50 in assay [9] was 5.19; in [5], 5.10. The “Ratio IC50” value in assay [11] stood at 4.
In the case of `CCOC(=O)c1c(-c2ccc([N+](=O)[O-])cc2)c(C#N)c(=O)n(/N=C(\C)c2ccc(NS(=O)(=O)c3ccc(Cl)cc3)cc2)c1N`, the Ratio came to 0.713 in assay [1], 0.212 in [2], 0.586 in assay [3] and 0.483 in assay [4]. Besides, the pIC50 in [5] is 4.39.
For `CCO/C=C(\C#N)C(=O)N/N=C(\C)c1ccc(NS(=O)(=O)c2ccc(Cl)cc2)cc1` the same measures were 0.556, 0.222, 0.406, 0.228 and 4.77.
`CCOC(=O)c1c(-c2ccc(C)cc2)c(C#N)c(=O)n(/N=C(\C)c2ccc(NS(=O)(=O)c3ccc(Cl)cc3)cc2)c1N`: the Ratio was found to be 0.264 in [1]; 0.18 in assay [6]; 0.15 in assay [7]; 0.107 in [2]; 0.11 in assay [8]; 0.25 in assay [3]. The results for the Ratio in assay [4] and in assay [10] were 0.214 and 0.12, respectively. The pIC50 in assay [9] is 5.14; in assay [5], 5.08.
For the compound `C/C(=N\NC(=O)/C(C#N)=C/N(C)C)c1ccc(NS(=O)(=O)c2ccc(Cl)cc2)cc1`, the Ratio in [1] came out at 0.642; in [2], 0.281; in assay [3] it was 0.386; in assay [4], 0.311. The pIC50 in [5] was 4.71.
Consider `COc1cccc2c1C(=O)c1c(O)c3c(c(O)c1C2=O)C[C@@](O)(C(=O)CO)C[C@@H]3O[C@H]1C[C@H](N)[C@H](O)[C@H](C)O1` [DOXORUBICIN], for which the Ratio in assay [1] worked out at 0.551; in assay [2], 0.13; in [3], 0.48; in [4], 0.139.
